Reference: ChEMBL document CHEMBL4371006, “Discovery of N-[4-(Quinolin-4-yloxy)phenyl]benzenesulfonamides as Novel AXL Kinase Inhibitors” (J Med Chem, 2018)
Active and inactive are the calls of the source. The rule behind the calls is not given here.

What was measured:
[1] = biological target: Tyrosine-protein kinase receptor UFO (Homo sapiens) (UniProt P30530); assay: Inhibition of AXL (unknown origin) using fluorescence labeled peptide as substrate at 10 uM by IMAP assay relative to control
Summary of the method: (§1)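 IMAP fluorescence-polarization kinase assay at 10 µmol/L compound, run in triplicate by a contract lab. A fluorescently labeled substrate peptide is phosphorylated, then nanoparticles carrying trivalent metal bind the phosphopeptide and slow its rotation. Read-out is fluorescence polarization, expressed as percent inhibition.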

[2] = biological target: Vascular endothelial growth factor receptor 2 (Homo sapiens) (UniProt P35968); assay: Inhibition of VEGFR2 (unknown origin) using biotinylated peptide as substrate at 10 uM by TR-FRET assay relative to control
Vascular endothelial growth factor receptor 2 (Homo sapiens), sequence (P35968 whole entry): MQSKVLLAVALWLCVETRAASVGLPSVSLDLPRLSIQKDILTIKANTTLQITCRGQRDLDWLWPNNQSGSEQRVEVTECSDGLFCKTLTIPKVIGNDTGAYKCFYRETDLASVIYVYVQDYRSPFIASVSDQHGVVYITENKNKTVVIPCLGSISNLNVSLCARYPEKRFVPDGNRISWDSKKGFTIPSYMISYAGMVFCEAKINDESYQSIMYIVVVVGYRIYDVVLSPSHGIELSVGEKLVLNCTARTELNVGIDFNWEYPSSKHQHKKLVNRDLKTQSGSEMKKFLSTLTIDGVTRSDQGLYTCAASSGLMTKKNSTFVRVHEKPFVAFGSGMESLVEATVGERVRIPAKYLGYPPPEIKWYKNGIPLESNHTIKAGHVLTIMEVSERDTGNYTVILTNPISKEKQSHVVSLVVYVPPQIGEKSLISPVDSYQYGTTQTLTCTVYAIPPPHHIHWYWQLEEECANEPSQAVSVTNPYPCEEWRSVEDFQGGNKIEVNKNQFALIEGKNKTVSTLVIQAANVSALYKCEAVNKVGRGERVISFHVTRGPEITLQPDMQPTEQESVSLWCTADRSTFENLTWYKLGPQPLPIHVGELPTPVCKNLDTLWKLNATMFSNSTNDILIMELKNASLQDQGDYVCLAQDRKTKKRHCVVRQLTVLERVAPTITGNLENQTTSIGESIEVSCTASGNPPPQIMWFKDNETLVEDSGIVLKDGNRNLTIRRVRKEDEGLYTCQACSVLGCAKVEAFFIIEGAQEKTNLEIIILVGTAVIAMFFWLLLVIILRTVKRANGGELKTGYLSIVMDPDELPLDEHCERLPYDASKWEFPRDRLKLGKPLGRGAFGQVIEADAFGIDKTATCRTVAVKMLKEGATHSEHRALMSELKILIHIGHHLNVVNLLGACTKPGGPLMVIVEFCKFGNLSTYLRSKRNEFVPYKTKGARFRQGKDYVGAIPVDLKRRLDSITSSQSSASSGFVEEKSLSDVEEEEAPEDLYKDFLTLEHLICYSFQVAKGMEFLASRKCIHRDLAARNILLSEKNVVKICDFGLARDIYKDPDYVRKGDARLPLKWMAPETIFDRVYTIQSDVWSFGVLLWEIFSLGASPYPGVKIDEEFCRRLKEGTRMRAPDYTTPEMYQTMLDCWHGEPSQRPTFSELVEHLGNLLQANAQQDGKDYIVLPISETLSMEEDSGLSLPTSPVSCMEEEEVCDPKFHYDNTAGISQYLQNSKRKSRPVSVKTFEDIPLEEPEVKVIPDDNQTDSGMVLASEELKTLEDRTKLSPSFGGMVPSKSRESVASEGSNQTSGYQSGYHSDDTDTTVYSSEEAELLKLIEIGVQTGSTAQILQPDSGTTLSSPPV

[3] = Ratio of IC50 for antimigratory activity against human MDA-MB-231 cells after 3.5 hrs by microscopy based Boyden chamber assay to IC50 for inhibition of AXL (unknown origin)
[4] = biological target: T1, Proto-oncogene tyrosine-protein kinase Src (Homo sapiens, UniProt P12931); assay: Inhibition of SRC (unknown origin) using biotinylated peptide as substrate at 10 uM by TR-FRET assay relative to control
T1 sequence (P12931 2-536 limits assumed): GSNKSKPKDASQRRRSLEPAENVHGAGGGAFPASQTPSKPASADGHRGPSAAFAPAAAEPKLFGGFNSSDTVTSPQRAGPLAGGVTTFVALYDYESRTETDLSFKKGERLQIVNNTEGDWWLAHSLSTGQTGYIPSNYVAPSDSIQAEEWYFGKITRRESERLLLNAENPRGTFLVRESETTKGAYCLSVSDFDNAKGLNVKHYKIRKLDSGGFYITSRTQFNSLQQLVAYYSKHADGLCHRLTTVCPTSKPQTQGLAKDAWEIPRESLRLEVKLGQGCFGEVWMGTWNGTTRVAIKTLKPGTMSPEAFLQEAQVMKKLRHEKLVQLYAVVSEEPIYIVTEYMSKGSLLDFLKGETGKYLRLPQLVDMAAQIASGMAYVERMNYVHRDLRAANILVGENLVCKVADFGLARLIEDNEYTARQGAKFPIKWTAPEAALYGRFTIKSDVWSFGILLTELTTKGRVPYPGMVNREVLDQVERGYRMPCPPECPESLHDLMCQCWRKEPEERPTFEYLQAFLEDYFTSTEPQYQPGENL

[5] = biological target: T2, Tyrosine-protein kinase receptor UFO (Homo sapiens, UniProt P30530); assay: Inhibition of AXL (unknown origin)
T2 sequence (P30530 whole entry): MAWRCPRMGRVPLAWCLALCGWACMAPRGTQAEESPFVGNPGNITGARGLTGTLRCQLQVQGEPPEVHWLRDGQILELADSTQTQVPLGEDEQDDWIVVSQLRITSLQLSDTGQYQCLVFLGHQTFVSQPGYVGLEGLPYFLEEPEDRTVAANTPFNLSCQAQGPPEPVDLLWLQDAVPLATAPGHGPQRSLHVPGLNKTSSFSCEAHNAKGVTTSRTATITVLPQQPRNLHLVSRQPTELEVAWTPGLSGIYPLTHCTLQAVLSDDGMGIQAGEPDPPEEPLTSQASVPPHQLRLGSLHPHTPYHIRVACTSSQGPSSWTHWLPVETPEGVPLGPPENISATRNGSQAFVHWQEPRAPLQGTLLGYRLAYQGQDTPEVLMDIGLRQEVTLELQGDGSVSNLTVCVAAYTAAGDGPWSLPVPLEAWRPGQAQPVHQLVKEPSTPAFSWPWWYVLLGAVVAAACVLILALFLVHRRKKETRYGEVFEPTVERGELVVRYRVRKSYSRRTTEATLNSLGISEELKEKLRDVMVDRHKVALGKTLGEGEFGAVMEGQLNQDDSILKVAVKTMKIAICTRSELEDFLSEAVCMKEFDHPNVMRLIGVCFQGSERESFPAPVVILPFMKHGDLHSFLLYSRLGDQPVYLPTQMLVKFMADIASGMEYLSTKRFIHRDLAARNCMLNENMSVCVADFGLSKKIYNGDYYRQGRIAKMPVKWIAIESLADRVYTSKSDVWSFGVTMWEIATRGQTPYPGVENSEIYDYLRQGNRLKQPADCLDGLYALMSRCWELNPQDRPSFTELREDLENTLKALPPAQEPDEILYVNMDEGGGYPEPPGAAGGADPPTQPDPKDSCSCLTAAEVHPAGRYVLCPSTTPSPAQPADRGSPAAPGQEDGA

[6] = biological target: T3, Hepatocyte growth factor receptor (Homo sapiens, UniProt P08581); assay: Inhibition of c-MET (unknown origin)
T3 sequence (P08581 whole entry): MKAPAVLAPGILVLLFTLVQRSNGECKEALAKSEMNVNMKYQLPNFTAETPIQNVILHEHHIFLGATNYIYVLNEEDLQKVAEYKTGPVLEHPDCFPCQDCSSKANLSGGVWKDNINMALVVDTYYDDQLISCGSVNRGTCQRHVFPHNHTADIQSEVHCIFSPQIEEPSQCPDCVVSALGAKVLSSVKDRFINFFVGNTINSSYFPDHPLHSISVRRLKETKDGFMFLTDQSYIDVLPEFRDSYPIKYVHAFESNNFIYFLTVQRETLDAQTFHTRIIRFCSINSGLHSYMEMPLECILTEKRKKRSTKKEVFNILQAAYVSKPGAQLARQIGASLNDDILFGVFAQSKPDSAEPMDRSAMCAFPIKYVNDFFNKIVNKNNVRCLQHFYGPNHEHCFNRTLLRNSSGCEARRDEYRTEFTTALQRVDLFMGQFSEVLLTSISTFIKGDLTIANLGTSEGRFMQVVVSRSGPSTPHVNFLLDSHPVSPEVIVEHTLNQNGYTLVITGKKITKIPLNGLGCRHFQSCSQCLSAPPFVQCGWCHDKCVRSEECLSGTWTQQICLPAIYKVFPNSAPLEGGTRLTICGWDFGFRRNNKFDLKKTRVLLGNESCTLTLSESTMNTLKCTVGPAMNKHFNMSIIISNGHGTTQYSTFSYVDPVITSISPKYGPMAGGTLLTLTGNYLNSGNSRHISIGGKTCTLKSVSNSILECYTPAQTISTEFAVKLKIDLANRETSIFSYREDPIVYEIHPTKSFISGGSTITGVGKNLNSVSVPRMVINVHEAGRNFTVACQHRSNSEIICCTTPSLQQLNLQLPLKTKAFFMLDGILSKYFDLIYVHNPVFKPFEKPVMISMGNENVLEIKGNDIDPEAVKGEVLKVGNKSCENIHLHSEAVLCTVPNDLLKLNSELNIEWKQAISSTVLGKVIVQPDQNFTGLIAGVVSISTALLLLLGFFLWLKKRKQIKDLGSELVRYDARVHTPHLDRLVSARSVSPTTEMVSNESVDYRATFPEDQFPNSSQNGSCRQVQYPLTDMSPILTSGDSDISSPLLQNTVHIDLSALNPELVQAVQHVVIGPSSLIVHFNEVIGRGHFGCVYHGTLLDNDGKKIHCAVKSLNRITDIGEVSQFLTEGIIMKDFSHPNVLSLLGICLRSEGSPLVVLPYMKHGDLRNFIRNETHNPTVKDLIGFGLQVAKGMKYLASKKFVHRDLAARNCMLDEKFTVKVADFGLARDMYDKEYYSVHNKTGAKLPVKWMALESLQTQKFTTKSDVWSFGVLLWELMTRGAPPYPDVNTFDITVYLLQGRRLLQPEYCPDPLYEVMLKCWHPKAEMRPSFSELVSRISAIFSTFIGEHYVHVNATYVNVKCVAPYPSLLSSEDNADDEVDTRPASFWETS

[7] = biological target: Mast/stem cell growth factor receptor Kit (Homo sapiens) (UniProt P10721); assay: Inhibition of cKIT (unknown origin) using biotinylated peptide as substrate at 10 uM by TR-FRET assay relative to control
Mast/stem cell growth factor receptor Kit (Homo sapiens), sequence (P10721 whole entry): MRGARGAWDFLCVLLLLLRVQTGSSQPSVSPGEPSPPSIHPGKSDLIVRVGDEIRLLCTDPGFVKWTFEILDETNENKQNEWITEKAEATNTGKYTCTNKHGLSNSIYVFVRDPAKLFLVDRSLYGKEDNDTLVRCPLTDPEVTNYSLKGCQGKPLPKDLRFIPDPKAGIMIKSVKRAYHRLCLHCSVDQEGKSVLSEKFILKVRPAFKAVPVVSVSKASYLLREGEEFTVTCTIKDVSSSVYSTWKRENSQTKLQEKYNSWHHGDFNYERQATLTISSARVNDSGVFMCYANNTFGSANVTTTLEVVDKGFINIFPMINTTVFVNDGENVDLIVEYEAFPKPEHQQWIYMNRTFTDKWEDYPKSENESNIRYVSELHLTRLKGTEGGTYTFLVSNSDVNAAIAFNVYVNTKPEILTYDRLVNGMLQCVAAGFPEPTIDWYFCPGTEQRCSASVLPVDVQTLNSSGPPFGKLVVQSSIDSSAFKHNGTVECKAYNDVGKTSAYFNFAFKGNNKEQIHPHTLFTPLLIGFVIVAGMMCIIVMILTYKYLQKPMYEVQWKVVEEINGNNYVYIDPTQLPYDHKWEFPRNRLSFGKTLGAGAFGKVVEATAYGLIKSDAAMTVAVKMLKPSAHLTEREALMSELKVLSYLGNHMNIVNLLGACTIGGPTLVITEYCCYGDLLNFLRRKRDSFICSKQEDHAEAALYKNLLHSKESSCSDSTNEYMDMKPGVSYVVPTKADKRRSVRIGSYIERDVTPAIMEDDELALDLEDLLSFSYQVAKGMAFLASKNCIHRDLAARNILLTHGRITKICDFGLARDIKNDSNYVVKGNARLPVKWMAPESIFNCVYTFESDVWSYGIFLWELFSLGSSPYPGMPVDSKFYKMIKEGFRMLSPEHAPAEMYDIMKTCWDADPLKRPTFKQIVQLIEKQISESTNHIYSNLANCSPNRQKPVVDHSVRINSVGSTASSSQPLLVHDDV

[8] = biological target: Platelet-derived growth factor receptor beta (Homo sapiens) (UniProt P09619); assay: Inhibition of PDGFRbeta (unknown origin) using fluorescence labeled peptide as substrate at 10 uM by IMAP assay relative to control; summary of the method: as §1
[9] = biological target: T4, Aurora kinase A (Homo sapiens) (UniProt O14965); assay: Inhibition of AurA (unknown origin) using fluorescence labeled peptide as substrate at 10 uM by IMAP assay relative to control; summary of the method: as §1
T4 sequence (whole entry): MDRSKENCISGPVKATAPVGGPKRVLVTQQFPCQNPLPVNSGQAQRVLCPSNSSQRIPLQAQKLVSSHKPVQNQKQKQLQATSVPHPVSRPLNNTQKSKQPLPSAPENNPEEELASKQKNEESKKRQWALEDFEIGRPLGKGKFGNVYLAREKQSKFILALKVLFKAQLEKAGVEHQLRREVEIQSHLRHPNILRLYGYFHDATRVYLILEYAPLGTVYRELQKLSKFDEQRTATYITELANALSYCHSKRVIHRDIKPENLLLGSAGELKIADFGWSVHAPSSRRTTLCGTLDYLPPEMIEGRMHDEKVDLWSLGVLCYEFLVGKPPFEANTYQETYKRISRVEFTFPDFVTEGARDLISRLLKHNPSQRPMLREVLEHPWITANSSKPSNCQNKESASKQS

[10] = Selectivity ratio of compound effect for anti-invasive activity against human MDA-MB-231 cells to IC50 for AXL (unknown origin) phosphorylation
MDA-MB-231 [11] = assay: Antimigratory activity against human MDA-MB-231 cells assessed as inhibition of large cell aggregate formation after 5 hrs by matrigel assay; assay type: functional, cell-based; conditions: MDA-MB-231, 5 h
Summary of the method: (§2)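 MDA-MB-231 cells (7000/well) seeded on polymerized 3 mg/mL Matrigel (set ≥16 h at 37°C) in serum-free medium; inhibitor added at seeding, aggregates forming over 5 h.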

[12] = biological target: T4, Aurora kinase A (Homo sapiens); assay: Inhibition of AurA (unknown origin) using biotinylated peptide as substrate at 10 uM by TR-FRET assay relative to control
[13] = biological target: Platelet-derived growth factor receptor beta (Homo sapiens) (UniProt P09619); assay: Inhibition of PDGFRbeta (unknown origin) using biotinylated peptide as substrate at 10 uM by TR-FRET assay relative to control
[14] = biological target: T3, Hepatocyte growth factor receptor; assay: Inhibition of c-MET (unknown origin) using biotinylated peptide as substrate at 10 uM by TR-FRET assay relative to control
MDA-MB-231 [15] = assay: Anti-invasive activity against human MDA-MB-231 cells up to 3 uM after 5 hrs by matrigel assay; assay type: functional, cell-based; summary of the method: as §2
MDA-MB-231 [16] = assay: Antimigratory activity against human MDA-MB-231 cells after 3.5 hrs by microscopy based Boyden chamber assay; assay type: functional, cell-based; conditions: MDA-MB-231, 3.5 h
Summary of the method: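 Modified Boyden chamber: MDA-MB-231 cells plated in 0.1% FCS medium, migrating through 8 µm pore membrane toward 1% FCS chemoattractant for 3.5 h; transmigrated cells counted microscopically in at least 5 random fields per well.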

[17] = biological target: T1, Proto-oncogene tyrosine-protein kinase Src; assay: Inhibition of SRC (unknown origin)
[18] = biological target: Epidermal growth factor receptor (Homo sapiens, UniProt P00533); assay: Inhibition of wild type EGFR (unknown origin)
[19] = biological target: Tyrosine-protein kinase ABL1 (Homo sapiens) (UniProt P00519); assay: Inhibition of ABL (unknown origin) using fluorescence labeled peptide as substrate at 10 uM by IMAP assay relative to control
Summary of the method: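 IMAP fluorescence-polarization kinase assay: fluorescently labelled substrate peptide phosphorylated, then captured by trivalent-metal nanoparticles, slowing rotation. Compound at 10 µM, triplicates, percent inhibition reported.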

[20] = biological target: Vascular endothelial growth factor receptor 2 (Homo sapiens) (UniProt P35968); assay: Inhibition of VEGFR2 (unknown origin) using fluorescence labeled peptide as substrate at 10 uM by IMAP assay relative to control; summary of the method: as §1

| Compound | Efficacy [1] | Efficacy [2] | Ratio IC50 [3] | Efficacy [4] | IC50 [5] | IC50 [6] | Efficacy [7] | Efficacy [8] | Efficacy [9] | Selectivity ratio [10] | IC50 (MDA-MB-231 [11]) | Efficacy [12] | Efficacy [13] | Efficacy [14] | inhibition (MDA-MB-231 [15]) | IC50 (MDA-MB-231 [16]) | IC50 [17] | IC50 [18] | Efficacy [19] | Efficacy [20] |
| --- | --- | --- | --- | --- | --- | --- | --- | --- | --- | --- | --- | --- | --- | --- | --- | --- | --- | --- | --- | --- |
| COc1cc2c(Oc3ccc(NS(=O)(=O)c4ccccc4C(F)(F)F)cc3F)ccnc2cc1OCCCN1CCN(C)CC1 | 83 to 100% | 83 to 100% | >50 | 83 to 100% | 21 nM | 488 nM | 83 to 100% | 83 to 100% | 83 to 100% | 2 - 6 | 158 nM | 83 to 100% | 83 to 100% | 83 to 100% | Active | 4600 nM | 544 nM | 281 nM | 83 to 100% | 83 to 100% |
| COc1cc2c(Oc3ccc(NS(=O)(=O)c4cc(F)ccc4F)cc3F)ccnc2cc1OCCCN1CCN(C)CC1 | 83 to 100% | 83 to 100% | >50 | 83 to 100% | 27 nM | 358 nM | 83 to 100% | 83 to 100% | 83 to 100% | 2 - 6 | 158 nM | 83 to 100% | 83 to 100% | 83 to 100% | Active | 2500 nM | 88 nM | 149 nM | 83 to 100% | 83 to 100% |
| COc1cc2c(Oc3ccc(NS(=O)(=O)c4c(F)cccc4F)cc3F)ccnc2cc1OCCCN1CCN(C)CC1 | 83 to 100% | 83 to 100% | >50 | 83 to 100% | 35 nM | 127 nM | 83 to 100% | 83 to 100% | 83 to 100% | 2 - 6 | 156 nM | 83 to 100% | 83 to 100% | 83 to 100% | Active | 1500 nM | 44 nM | 178 nM | 83 to 100% | 83 to 100% |
| COc1cc2c(Oc3ccc(NS(=O)(=O)c4cc(F)ccc4F)cc3F)ccnc2cc1OCCCN1CCCC(C)C1 (stereo not given) | 83 to 100% | 83 to 100% | >50 | 83 to 100% | 28 nM | 1310 nM | 83 to 100% | 83 to 100% | 83 to 100% | 2 - 6 | 185 nM | 83 to 100% | 83 to 100% | 83 to 100% | Active | 3300 nM | 113 nM | 1130 nM | 83 to 100% | 83 to 100% |
